Data: ChEMBL document CHEMBL5058577, “EUbOPEN Chemogenomics Library 2 (Multiplex)” (2022)

Tested on: HEK-293T
Assay: Multiplex assay against HEK293T
Format: toxicity, cell-based
Conditions: human
Outline: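 Imaging took place on a CQ1 microscope at 37°C and 5% CO2 once compound had been added to live cells stained at seeding with Hoechst33342, BioTracker Green Microtubule Cytoskeleton Dye, MitoTracker Red and Annexin V Alexa Fluor 680. CellPathfinder machine-learning gating classed cells as Hoechst high-intensity objects or normal cells, classed normal cells as having healthy, pyknosed or fragmented nuclei, and classed pyknosed cells as mitotic or apoptotic. Tubulin, mitochondrial-mass and membrane-permeability phenotypes are per cents of the healthy-nucleus cells.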

[1] = 12 h, 1 µM, compound concentration 1 uM, replicate 1
[2] = 12 h, 1 µM, compound concentration 1 uM, replicate 2
[3] = 12 h, 10 µM, compound concentration 10 uM, replicate 1
[4] = 12 h, 10 µM, compound concentration 10 uM, replicate 2
[5] = 24 h, 1 µM, compound concentration 1 uM, replicate 1
[6] = 24 h, 1 µM, compound concentration 1 uM, replicate 2
[7] = 24 h, 10 µM, compound concentration 10 uM, replicate 1
[8] = 24 h, 10 µM, compound concentration 10 uM, replicate 2
[9] = 48 h, 1 µM, compound concentration 1 uM, replicate 1
[10] = 48 h, 1 µM, compound concentration 1 uM, replicate 2
[11] = 48 h, 10 µM, compound concentration 10 uM, replicate 1
[12] = 48 h, 10 µM, compound concentration 10 uM, replicate 2

Cl.Cl.OCCOCCN1CCN(C(c2ccccc2)c2ccc(Cl)cc2)CC1 (centres undefined) [HYDROXYZINE HYDROCHLORIDE]
Population Apoptotic (%) [1]: 34%
Population Fragmented Nuclei (%) [1]: 7%
Population Healthy Nuclei (%) [1]: 79%
Population Hoechst High Intensity Objects (%) [1]: 6%
Population Membrane Permeable-Phenotype (%) [1]: 0%
Population Mitochondria Different-Phenotype (%) [1]: 48%
Population Mitotic Cells (%) [1]: 66%
Population Normal (%) [1]: 93%
Population Pyknosed Nuclei (%) [1]: 13%
Population Tubulin-Different-Phenotype (%) [1]: 24%
Total Cell Count [1]: 394
Population Apoptotic (%) [2]: 70%
Population Fragmented Nuclei (%) [2]: 5%
Population Healthy Nuclei (%) [2]: 84%
Population Hoechst High Intensity Objects (%) [2]: 9%
Population Mitochondria Different-Phenotype (%) [2]: 58%
Population Mitotic Cells (%) [2]: 29%
Population Normal (%) [2]: 90%
Population Pyknosed Nuclei (%) [2]: 9%
Population Tubulin-Different-Phenotype (%) [2]: 28%
Total Cell Count [2]: 362
Population Apoptotic (%) [3]: 49%
Population Fragmented Nuclei (%) [3]: 8%
Population Healthy Nuclei (%) [3]: 71%
Population Hoechst High Intensity Objects (%) [3]: 11%
Population Membrane Permeable-Phenotype (%) [3]: 0%
Population Mitochondria Different-Phenotype (%) [3]: 71%
Population Mitotic Cells (%) [3]: 50%
Population Normal (%) [3]: 88%
Population Pyknosed Nuclei (%) [3]: 19%
Population Tubulin-Different-Phenotype (%) [3]: 65%
Total Cell Count [3]: 354
Population Apoptotic (%) [4]: 68%
Population Fragmented Nuclei (%) [4]: 6%
Population Healthy Nuclei (%) [4]: 73%
Population Hoechst High Intensity Objects (%) [4]: 19%
Population Membrane Permeable-Phenotype (%) [4]: 1%
Population Mitochondria Different-Phenotype (%) [4]: 83%
Population Mitotic Cells (%) [4]: 31%
Population Normal (%) [4]: 80%
Population Pyknosed Nuclei (%) [4]: 20%
Population Tubulin-Different-Phenotype (%) [4]: 59%
Total Cell Count [4]: 327
Population Apoptotic (%) [5]: 22%
Population Fragmented Nuclei (%) [5]: 10%
Population Healthy Nuclei (%) [5]: 78%
Population Hoechst High Intensity Objects (%) [5]: 2%
Population Membrane Permeable-Phenotype (%) [5]: 0%
Population Mitochondria Different-Phenotype (%) [5]: 34%
Population Mitotic Cells (%) [5]: 77%
Population Normal (%) [5]: 97%
Population Pyknosed Nuclei (%) [5]: 11%
Population Tubulin-Different-Phenotype (%) [5]: 22%
Total Cell Count [5]: 566
Population Apoptotic (%) [6]: 43%
Population Fragmented Nuclei (%) [6]: 11%
Population Hoechst High Intensity Objects (%) [6]: 13%
Population Mitochondria Different-Phenotype (%) [6]: 41%
Population Mitotic Cells (%) [6]: 56%
Population Normal (%) [6]: 86%
Population Pyknosed Nuclei (%) [6]: 9%
Population Tubulin-Different-Phenotype (%) [6]: 17%
Total Cell Count [6]: 481
Population Apoptotic (%) [7]: 29%
Population Fragmented Nuclei (%) [7]: 10%
Population Healthy Nuclei (%) [7]: 74%
Population Hoechst High Intensity Objects (%) [7]: 8%
Population Membrane Permeable-Phenotype (%) [7]: 0%
Population Mitochondria Different-Phenotype (%) [7]: 55%
Population Mitotic Cells (%) [7]: 70%
Population Normal (%) [7]: 91%
Population Pyknosed Nuclei (%) [7]: 15%
Population Tubulin-Different-Phenotype (%) [7]: 49%
Total Cell Count [7]: 472
Population Apoptotic (%) [8]: 59%
Population Fragmented Nuclei (%) [8]: 8%
Population Healthy Nuclei (%) [8]: 71%
Population Hoechst High Intensity Objects (%) [8]: 22%
Population Mitochondria Different-Phenotype (%) [8]: 72%
Population Mitotic Cells (%) [8]: 40%
Population Normal (%) [8]: 77%
Population Pyknosed Nuclei (%) [8]: 19%
Population Tubulin-Different-Phenotype (%) [8]: 43%
Total Cell Count [8]: 383
Population Apoptotic (%) [9]: 23%
Population Fragmented Nuclei (%) [9]: 14%
Population Healthy Nuclei (%) [9]: 79%
Population Hoechst High Intensity Objects (%) [9]: 1%
Population Membrane Permeable-Phenotype (%) [9]: 1%
Population Mitochondria Different-Phenotype (%) [9]: 19%
Population Mitotic Cells (%) [9]: 76%
Population Normal (%) [9]: 98%
Population Pyknosed Nuclei (%) [9]: 5%
Population Tubulin-Different-Phenotype (%) [9]: 14%
Total Cell Count [9]: 932
Population Apoptotic (%) [10]: 46%
Population Hoechst High Intensity Objects (%) [10]: 3%
Population Membrane Permeable-Phenotype (%) [10]: 0%
Population Mitotic Cells (%) [10]: 53%
Population Normal (%) [10]: 96%
Population Pyknosed Nuclei (%) [10]: 6%
Population Tubulin-Different-Phenotype (%) [10]: 12%
Total Cell Count [10]: 676
Population Apoptotic (%) [11]: 38%
Population Fragmented Nuclei (%) [11]: 14%
Population Healthy Nuclei (%) [11]: 76%
Population Hoechst High Intensity Objects (%) [11]: 6%
Population Membrane Permeable-Phenotype (%) [11]: 0%
Population Mitochondria Different-Phenotype (%) [11]: 45%
Population Mitotic Cells (%) [11]: 61%
Population Normal (%) [11]: 93%
Population Pyknosed Nuclei (%) [11]: 9%
Population Tubulin-Different-Phenotype (%) [11]: 35%
Total Cell Count [11]: 627
Population Apoptotic (%) [12]: 60%
Population Fragmented Nuclei (%) [12]: 15%
Population Healthy Nuclei (%) [12]: 72%
Population Hoechst High Intensity Objects (%) [12]: 16%
Population Mitochondria Different-Phenotype (%) [12]: 53%
Population Mitotic Cells (%) [12]: 40%
Population Normal (%) [12]: 83%
Population Pyknosed Nuclei (%) [12]: 12%
Total Cell Count [12]: 539

COc1ccc2[nH]c(I)c(CCNC(C)=O)c2c1 [IODOMELATONIN]
Population Apoptotic (%) [1]: 42%
Population Fragmented Nuclei (%) [1]: 4%
Population Healthy Nuclei (%) [1]: 80%
Population Hoechst High Intensity Objects (%) [1]: 5%
Population Membrane Permeable-Phenotype (%) [1]: 1%
Population Mitochondria Different-Phenotype (%) [1]: 43%
Population Mitotic Cells (%) [1]: 57%
Population Normal (%) [1]: 94%
Population Pyknosed Nuclei (%) [1]: 14%
Population Tubulin-Different-Phenotype (%) [1]: 35%
Total Cell Count [1]: 388
Population Apoptotic (%) [2]: 59%
Population Fragmented Nuclei (%) [2]: 5%
Population Healthy Nuclei (%) [2]: 84%
Population Hoechst High Intensity Objects (%) [2]: 7%
Population Membrane Permeable-Phenotype (%) [2]: 0%
Population Mitochondria Different-Phenotype (%) [2]: 64%
Population Mitotic Cells (%) [2]: 40%
Population Normal (%) [2]: 92%
Population Pyknosed Nuclei (%) [2]: 10%
Population Tubulin-Different-Phenotype (%) [2]: 32%
Total Cell Count [2]: 400
Population Apoptotic (%) [3]: 38%
Population Fragmented Nuclei (%) [3]: 11%
Population Healthy Nuclei (%) [3]: 77%
Population Hoechst High Intensity Objects (%) [3]: 8%
Population Membrane Permeable-Phenotype (%) [3]: 0%
Population Mitochondria Different-Phenotype (%) [3]: 52%
Population Mitotic Cells (%) [3]: 61%
Population Normal (%) [3]: 91%
Population Pyknosed Nuclei (%) [3]: 10%
Population Tubulin-Different-Phenotype (%) [3]: 29%
Total Cell Count [3]: 445
Population Apoptotic (%) [4]: 46%
Population Fragmented Nuclei (%) [4]: 8%
Population Hoechst High Intensity Objects (%) [4]: 12%
Population Mitochondria Different-Phenotype (%) [4]: 62%
Population Mitotic Cells (%) [4]: 53%
Population Normal (%) [4]: 87%
Population Pyknosed Nuclei (%) [4]: 14%
Population Tubulin-Different-Phenotype (%) [4]: 25%
Total Cell Count [4]: 316
Population Apoptotic (%) [5]: 38%
Population Fragmented Nuclei (%) [5]: 8%
Population Healthy Nuclei (%) [5]: 80%
Population Hoechst High Intensity Objects (%) [5]: 3%
Population Membrane Permeable-Phenotype (%) [5]: 1%
Population Mitochondria Different-Phenotype (%) [5]: 24%
Population Mitotic Cells (%) [5]: 61%
Population Normal (%) [5]: 96%
Population Pyknosed Nuclei (%) [5]: 11%
Population Tubulin-Different-Phenotype (%) [5]: 23%
Total Cell Count [5]: 511
Population Apoptotic (%) [6]: 44%
Population Fragmented Nuclei (%) [6]: 9%
Population Healthy Nuclei (%) [6]: 78%
Population Hoechst High Intensity Objects (%) [6]: 8%
Population Membrane Permeable-Phenotype (%) [6]: 0%
Population Mitochondria Different-Phenotype (%) [6]: 37%
Population Mitotic Cells (%) [6]: 55%
Population Normal (%) [6]: 91%
Population Tubulin-Different-Phenotype (%) [6]: 14%
Total Cell Count [6]: 497
Population Apoptotic (%) [7]: 32%
Population Fragmented Nuclei (%) [7]: 11%
Population Healthy Nuclei (%) [7]: 77%
Population Hoechst High Intensity Objects (%) [7]: 5%
Population Membrane Permeable-Phenotype (%) [7]: 1%
Population Mitochondria Different-Phenotype (%) [7]: 31%
Population Mitotic Cells (%) [7]: 67%
Population Normal (%) [7]: 94%
Population Pyknosed Nuclei (%) [7]: 10%
Population Tubulin-Different-Phenotype (%) [7]: 25%
Total Cell Count [7]: 568
Population Apoptotic (%) [8]: 40%
Population Fragmented Nuclei (%) [8]: 5%
Population Healthy Nuclei (%) [8]: 81%
Population Hoechst High Intensity Objects (%) [8]: 9%
Population Membrane Permeable-Phenotype (%) [8]: 0%
Population Mitochondria Different-Phenotype (%) [8]: 48%
Population Mitotic Cells (%) [8]: 59%
Population Normal (%) [8]: 90%
Population Pyknosed Nuclei (%) [8]: 12%
Population Tubulin-Different-Phenotype (%) [8]: 21%
Total Cell Count [8]: 360
Population Apoptotic (%) [9]: 26%
Population Fragmented Nuclei (%) [9]: 12%
Population Healthy Nuclei (%) [9]: 79%
Population Hoechst High Intensity Objects (%) [9]: 4%
Population Membrane Permeable-Phenotype (%) [9]: 1%
Population Mitochondria Different-Phenotype (%) [9]: 19%
Population Mitotic Cells (%) [9]: 73%
Population Normal (%) [9]: 95%
Population Pyknosed Nuclei (%) [9]: 7%
Population Tubulin-Different-Phenotype (%) [9]: 16%
Total Cell Count [9]: 770
Population Apoptotic (%) [10]: 31%
Population Hoechst High Intensity Objects (%) [10]: 5%
Population Mitochondria Different-Phenotype (%) [10]: 22%
Population Mitotic Cells (%) [10]: 68%
Population Normal (%) [10]: 94%
Population Pyknosed Nuclei (%) [10]: 8%
Population Tubulin-Different-Phenotype (%) [10]: 14%
Total Cell Count [10]: 622
Population Apoptotic (%) [11]: 23%
Population Fragmented Nuclei (%) [11]: 16%
Population Healthy Nuclei (%) [11]: 77%
Population Hoechst High Intensity Objects (%) [11]: 1%
Population Membrane Permeable-Phenotype (%) [11]: 1%
Population Mitochondria Different-Phenotype (%) [11]: 16%
Population Mitotic Cells (%) [11]: 76%
Population Normal (%) [11]: 98%
Population Pyknosed Nuclei (%) [11]: 5%
Population Tubulin-Different-Phenotype (%) [11]: 11%
Total Cell Count [11]: 860
Population Apoptotic (%) [12]: 25%
Population Fragmented Nuclei (%) [12]: 15%
Population Healthy Nuclei (%) [12]: 75%
Population Hoechst High Intensity Objects (%) [12]: 2%
Population Membrane Permeable-Phenotype (%) [12]: 0%
Population Mitochondria Different-Phenotype (%) [12]: 24%
Population Mitotic Cells (%) [12]: 74%
Population Normal (%) [12]: 97%
Population Pyknosed Nuclei (%) [12]: 9%
Population Tubulin-Different-Phenotype (%) [12]: 16%
Total Cell Count [12]: 613
